Assay results: ChEMBL document CHEMBL1150203, “Antimicrobial diterpenes of Croton sonderianus, 1. Hardwickic and 3,4-secotrachylobanoic acids” (1991)
≈ marks a conversion by molar mass, not a printed value. Structures can show the parent of a compound that is named as a salt. Calls of active or inactive are those of the source. The rule behind the calls is not given here.

Assays:
Saccharomyces cerevisiae [1] = assay: Antifungal activity against Saccharomyces cerevisiae ATCC 9763 at 1 mg/ml after 72 hrs by agar-well diffusion assay; format: functional
Procedure, shortened: (§1)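 Fungi and yeasts streaked on mycophil agar from broth culture diluted 1:10 in sterile water; 100 μl of compound at 1 mg/ml placed in 11 mm cork-borer wells; plates held at 30°. Inhibition zone width (mm) recorded at 48 and 72 h and coded – to ++++ (1–2, 3–6, 7–12, >13 mm); amphotericin B positive control.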

[2] = system: Trichophyton mentagrophytes; assay: Antifungal activity against Trichophyton mentagrophytes ATCC 9972 at 1 mg/ml after 72 hrs by agar-well diffusion assay; format: functional; conditions: for zone of inhibition at 1000 µg/mL: ATCC 9972, 72 h, read-out: IZ; procedure, shortened: as §1
Pseudomonas aeruginosa [3] = assay: Antibacterial activity against Pseudomonas aeruginosa ATCC 15442 at 1 mg/ml after 48 hrs by agar-well diffusion assay; format: functional
Procedure, shortened: (§2)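 Agar-well diffusion on eugon agar, bacteria streaked by quadrant method from broth culture diluted 1:10 in sterile water; 11 mm wells given 100 μl of compound at 1 mg/ml; 37° incubation. Zone width (mm) read at 24 and 48 h, coded –, + (1–2), ++ (3–6), +++ (7–12), ++++ (>13); streptomycin sulfate positive control.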

Bacillus subtilis [4] = assay: Antibacterial activity against Bacillus subtilis ATCC 6633 after 48 hrs by twofold serial dilution method; format: functional; conditions: ATCC 6633, 48 h
Trametes sanguinea [5] = assay: Antifungal activity against Polyporus sanguineus ATCC 16422 at 1 mg/ml after 48 hrs by agar-well diffusion assay; format: functional; procedure, shortened: as §1
[6] = system: Mycolicibacterium smegmatis; assay: Antibacterial activity against Mycobacterium smegmatis ATCC 607 at 1 mg/ml after 48 hrs by agar-well diffusion assay; conditions: ATCC 607, 48 h, read-out: IZ
Bacillus subtilis [7] = assay: Antibacterial activity against Bacillus subtilis ATCC 6633 at 1 mg/ml after 48 hrs by agar-well diffusion assay; format: functional; conditions: ATCC 6633, 48 h, read-out: IZ; procedure, shortened: as §2
Staphylococcus aureus [8] = assay: Antibacterial activity against Staphylococcus aureus ATCC 6538 at 1 mg/ml after 24 hrs by agar-well diffusion assay; format: functional; conditions: for zone of inhibition at 1000 µg/mL: ATCC 6538, 24 h, read-out: IZ; procedure, shortened: as §2
Aspergillus niger [9] = assay: Antifungal activity against Aspergillus niger ATCC 16888 at 1 mg/ml after 48 hrs by agar-well diffusion assay; format: functional; procedure, shortened: as §1
Candida albicans [10] = assay: Antifungal activity against Candida albicans ATCC 10231 at 1 mg/ml after 72 hrs by agar-well diffusion assay; format: functional; conditions: ATCC 10231, 72 h, read-out: IZ; procedure, shortened: as §1
Escherichia coli [11] = assay: Antibacterial activity against Escherichia coli ATCC 10536 at 1 mg/ml after 48 hrs by agar-well diffusion assay; format: functional; procedure, shortened: as §2
Aspergillus niger [12] = assay: Antifungal activity against Aspergillus niger ATCC 16888 at 1 mg/ml after 72 hrs by agar-well diffusion assay; format: functional; procedure, shortened: as §1
[13] = system: Trichophyton mentagrophytes; assay: Antifungal activity against Trichophyton mentagrophytes ATCC 9972 at 1 mg/ml after 48 hrs by agar-well diffusion assay; format: functional; conditions: for zone of inhibition at 1000 µg/mL: ATCC 9972, 48 h, read-out: IZ; procedure, shortened: as §1
Saccharomyces cerevisiae [14] = assay: Antifungal activity against Saccharomyces cerevisiae ATCC 9763 after 48 hrs by twofold serial dilution method; format: functional; conditions: ATCC 9763, 48 h
Bacillus subtilis [15] = assay: Antibacterial activity against Bacillus subtilis ATCC 6633 after 24 hrs by twofold serial dilution method; format: functional; conditions: ATCC 6633, 24 h
Saccharomyces cerevisiae [16] = assay: Antifungal activity against Saccharomyces cerevisiae ATCC 9763 after 24 hrs by twofold serial dilution method; format: functional; conditions: ATCC 9763, 24 h
[17] = system: Mycolicibacterium smegmatis; assay: Antibacterial activity against Mycobacterium smegmatis ATCC 607 at 1 mg/ml after 48 hrs by agar-well diffusion assay; format: functional; conditions: ATCC 607, 48 h, read-out: IZ
Procedure, shortened: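 Quadrant-streaked eugon agar plates (broth culture diluted 1:10 in water) with 11 mm wells receiving 100 μl of 1 mg/ml compound, incubated at 37°; inhibition zone width in mm scored at 48 h and 72 h as –, +, ++, +++, ++++ (1–2, 3–6, 7–12, >13 mm); streptomycin sulfate control.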

Pseudomonas aeruginosa [18] = assay: Antibacterial activity against Pseudomonas aeruginosa ATCC 15442 at 1 mg/ml after 24 hrs by agar-well diffusion assay; format: functional; procedure, shortened: as §2
Helminthosporium [19] = assay: Antifungal activity against Helminthosporium ATCC 4671 at 1 mg/ml after 48 hrs by agar-well diffusion assay; format: functional; conditions: for zone of inhibition at 1000 µg/mL: ATCC 4671, 48 h, read-out: IZ; procedure, shortened: as §1
Candida albicans [20] = assay: Antifungal activity against Candida albicans ATCC 10231 at 1 mg/ml after 48 hrs by agar-well diffusion assay; format: functional; conditions: ATCC 10231, 48 h, read-out: IZ; procedure, shortened: as §1
Escherichia coli [21] = assay: Antibacterial activity against Escherichia coli ATCC 10536 at 1 mg/ml after 24 hrs by agar-well diffusion assay; format: functional; procedure, shortened: as §2
Staphylococcus aureus [22] = assay: Antibacterial activity against Staphylococcus aureus ATCC 6538 at 1 mg/ml after 48 hrs by agar-well diffusion assay; format: functional; conditions: for zone of inhibition at 1000 µg/mL: ATCC 6538, 48 h, read-out: IZ; procedure, shortened: as §2
Trametes sanguinea [23] = assay: Antifungal activity against Polyporus sanguineus ATCC 16422 at 1 mg/ml after 72 hrs by agar-well diffusion assay; format: functional; procedure, shortened: as §1
Helminthosporium [24] = assay: Antifungal activity against Helminthosporium ATCC 4671 at 1 mg/ml after 72 hrs by agar-well diffusion assay; format: functional; conditions: for zone of inhibition at 1000 µg/mL: ATCC 4671, 72 h, read-out: IZ; procedure, shortened: as §1
Bacillus subtilis [25] = assay: Antibacterial activity against Bacillus subtilis ATCC 6633 at 1 mg/ml after 24 hrs by agar-well diffusion assay; format: functional; conditions: ATCC 6633, 24 h, read-out: IZ; procedure, shortened: as §2
Saccharomyces cerevisiae [26] = assay: Antifungal activity against Saccharomyces cerevisiae ATCC 9763 at 1 mg/ml after 48 hrs by agar-well diffusion assay; format: functional; procedure, shortened: as §1

SMILES	inhibition zone (IZ) (Saccharomyces cerevisiae [1])	zone of inhibition at 1000 µg/mL [2]	inhibition zone (IZ) (Pseudomonas aeruginosa [3])	zone of inhibition at 1000 µg/mL [6]	zone of inhibition at 1000 µg/mL (Bacillus subtilis [7])	zone of inhibition at 1000 µg/mL (Staphylococcus aureus [8])	inhibition zone (IZ) (Aspergillus niger [9])	zone of inhibition at 1000 µg/mL (Candida albicans [10])	inhibition zone (IZ) (Escherichia coli [11])	inhibition zone (IZ) (Aspergillus niger [12])	zone of inhibition at 1000 µg/mL [13]	zone of inhibition at 1000 µg/mL [17]	inhibition zone (IZ) (Pseudomonas aeruginosa [18])	zone of inhibition at 1000 µg/mL (Candida albicans [20])	inhibition zone (IZ) (Escherichia coli [21])	zone of inhibition at 1000 µg/mL (Staphylococcus aureus [22])	zone of inhibition at 1000 µg/mL (Bacillus subtilis [25])	inhibition zone (IZ) (Saccharomyces cerevisiae [26])	inhibition zone (IZ) (Trametes sanguinea [5])	inhibition zone (IZ) (Trametes sanguinea [23])	also measured
C=C(C)[C@@H]1CC[C@@]23C[C@@H]4[C@@H](C[C@H]2[C@]1(C)CCC(=O)O)[C@@]4(C)C3	inactive	1 mm	inactive	7 mm	7 mm	7 mm	inactive	3 mm	inactive	inactive	3 mm	7 mm	inactive	3 mm	inactive	7 mm	> 12 mm	inactive	–	–	MIC (Bacillus subtilis [4]): 25 µg/mL (≈ 82.7 µM); zone of inhibition at 1000 µg/mL (Trametes sanguinea [5]; ATCC 16422, 48 h, read-out: IZ): 3 mm; MIC (Saccharomyces cerevisiae [14]): 100 µg/mL (≈ 331 µM); MIC (Bacillus subtilis [15]): 25 µg/mL (≈ 82.7 µM); MIC (Saccharomyces cerevisiae [16]): 100 µg/mL (≈ 331 µM); zone of inhibition at 1000 µg/mL (Helminthosporium [19]): 1 mm; zone of inhibition at 1000 µg/mL (Trametes sanguinea [23]; ATCC 16422, 72 h, read-out: IZ): 1 mm; inhibition zone (IZ) (Helminthosporium [24]): inactive
COC(=O)CC[C@]1(C)C(C(C)=O)CC[C@@]23C[C@@H]4[C@@H](CC21)[C@@]4(C)C3 (stereo not given in full)	inactive	–	inactive	3 mm	3 mm	–	inactive	1 mm	inactive	inactive	–	–	inactive	1 mm	inactive	–	7 mm	inactive	inactive	inactive	inhibition zone (IZ) [2]: inactive; inhibition zone (IZ) (Staphylococcus aureus [8]): inactive; inhibition zone (IZ) [13]: inactive; inhibition zone (IZ) (Helminthosporium [19]): inactive; inhibition zone (IZ) (Staphylococcus aureus [22]): inactive; inhibition zone (IZ) (Helminthosporium [24]): inactive
C=C(C)[C@@H]1CC[C@@]23C[C@@H]4[C@@H](C[C@H]2[C@]1(C)CCC(=O)OC)[C@@]4(C)C3	–	–	inactive	1 mm	1 mm	1 mm	–	–	inactive	–	–	1 mm	inactive	–	inactive	1 mm	1 mm	–	–	–	–
CN[C@@H]1[C@H](O[C@H]2[C@H](O[C@H]3[C@H](O)[C@@H](O)[C@H](N=C(N)N)[C@@H](O)[C@@H]3N=C(N)N)O[C@@H](C)[C@]2(O)C=O)O[C@@H](CO)[C@H](O)[C@H]1O [STREPTOMYCIN SULFATE]	–	–	–	> 12 mm	7 mm	7 mm	–	–	–	–	–	> 12 mm	–	–	–	7 mm	7 mm	–	–	–	zone of inhibition at 1000 µg/mL (Pseudomonas aeruginosa [3]; ATCC 15442, 48 h, read-out: IZ): 3 mm; zone of inhibition at 1000 µg/mL (Escherichia coli [11]; ATCC 10536, 48 h, read-out: IZ): 7 mm; zone of inhibition at 1000 µg/mL (Pseudomonas aeruginosa [18]; ATCC 15442, 24 h, read-out: IZ): 7 mm; zone of inhibition at 1000 µg/mL (Escherichia coli [21]; ATCC 10536, 24 h, read-out: IZ): 7 mm
COC(=O)C1=CCC[C@@H]2[C@@](C)(CCc3ccoc3)[C@H](C)CC[C@@]12C [HARDWICKIC ACID METHYL ESTER]	inactive	1 mm	inactive	1 mm	1 mm	1 mm	inactive	1 mm	inactive	inactive	1 mm	1 mm	inactive	1 mm	inactive	1 mm	1 mm	inactive	inactive	inactive	zone of inhibition at 1000 µg/mL (Helminthosporium [19]): 1 mm; zone of inhibition at 1000 µg/mL (Helminthosporium [24]): 1 mm
CN[C@@H]1[C@H](O[C@H]2[C@H](O[C@H]3[C@H](O)[C@@H](O)[C@H](N=C(N)N)[C@@H](O)[C@@H]3N=C(N)N)O[C@@H](C)[C@]2(O)C=O)O[C@@H](CO)[C@H](O)[C@H]1O [STREPTOMYCIN]	–	–	–	–	–	–	–	–	–	–	–	–	–	–	–	–	–	–	–	–	MIC (Bacillus subtilis [4]): 3.12 µg/mL (≈ 5.36 µM); MIC (Bacillus subtilis [15]): 3.12 µg/mL (≈ 5.36 µM)
C=C(C)[C@@H]1CC[C@@]23C[C@@H]4[C@@H](C[C@H]2[C@]1(C)CCCO)[C@@]4(C)C3	inactive	–	inactive	1 mm	3 mm	1 mm	inactive	1 mm	inactive	inactive	–	1 mm	inactive	1 mm	inactive	–	3 mm	inactive	inactive	inactive	inhibition zone (IZ) [2]: inactive; inhibition zone (IZ) [13]: inactive; inhibition zone (IZ) (Helminthosporium [19]): inactive; inhibition zone (IZ) (Staphylococcus aureus [22]): inactive; inhibition zone (IZ) (Helminthosporium [24]): inactive
C[C@@H]1CC[C@@]2(C)C(CO)=CCC[C@@H]2[C@@]1(C)CCc1ccoc1 [HARDWICKIOL]	–	3 mm	inactive	7 mm	3 mm	3 mm	inactive	7 mm	inactive	inactive	7 mm	7 mm	inactive	3 mm	inactive	3 mm	3 mm	–	inactive	inactive	zone of inhibition at 1000 µg/mL (Saccharomyces cerevisiae [1]; ATCC 9763, 72 h, read-out: IZ): 3 mm; zone of inhibition at 1000 µg/mL (Helminthosporium [19]): 3 mm; zone of inhibition at 1000 µg/mL (Helminthosporium [24]): 1 mm; zone of inhibition at 1000 µg/mL (Saccharomyces cerevisiae [26]; ATCC 9763, 48 h, read-out: IZ): 3 mm
